As a reminder, the pIC50 is −log10 of the IC50, conventionally taken in molar units. Low values mean a large IC50, high ones a small IC50. Usually Inhibition stands for how much of the control response was suppressed. A word on the inhibition in vivo: it is the drop in the measured response relative to a control, in per cent.

pIC50: −log10 of the molar value.

The text below walks through data of ChEMBL document CHEMBL1125409, “Synthesis and biological activity of acyclic analogues of 5,10-dideaza-5,6,7,8-tetrahydrofolic acid” (J Med Chem, 1992).

In data set [1] the test system is CCRF-CEM. The data set is described as follows: Cytotoxicity against human lymphoblastic leukemic CCRF-CEM cell line was evaluated as the concentration required for 50% inhibition of the growth of the control value. It counts as functional, cell-based. In short, it runs like this:
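CCRF-CEM cells in RPMI 1640 with 10% dialyzed FBS, 16 mM HEPES and 8 mM MOPS, seeded at 4.8×10⁴ cells/well. Duplicate wells got graded concentrations diluted from a 4 mg/mL DMSO stock. After 72 h (95% air/5% CO₂), cells were counted on a Coulter counter. IC50 was taken from dose-response curves as 50% growth inhibition versus control.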

The subject of data set [2] is CCRF-CEM. In words: Compound was evaluated for reversal of growth inhibition against human lymphoblastic leukemic CCRF-CEM cells at 0.46 uM concentration and with 5 uM of Thymidine. It counts as functional.
Data set [3] relates to CCRF-CEM. In words: Compound was evaluated for reversal of growth inhibition against human lymphoblastic leukemic CCRF-CEM cells at 0.46 uM concentration and with 100 uM of hypoxanthine. It counts as functional.
Data set [4] relates to CCRF-CEM. In words: Compound was evaluated for reversal of growth inhibition against human lymphoblastic leukemic CCRF-CEM cells at 0.46 uM concentration and with 300 uM of AICA. It counts as functional.
Data set [5] can be described thus: In vivo antitumor activity against 6C3HED tumor type after intraperitoneal administration of 400 mg/kg. It counts as functional. As to conditions: ip. The gist of the method:
(§1)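 6C3HED lymphosarcoma: 1–2 mm³ fragments implanted sc by trocar in the axilla of syngeneic C3H mice. Dosing ip twice daily for 8 days, starting 24 h after implant. One day after the last dose, tumor volume was taken as L(W²)/2 and compared with controls to give % inhibition. Deaths over group size were recorded.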

Data set [6] relates to Mus musculus. The data set is described as follows: In vivo antitumor activity against C3H mammary tumor type was expressed as toxic deaths/total treated mice at 400 mg/kg dose given once daily for 10 days; 2/10. The conditions noted are these: 240 h.
The subject of data set [7] is Mus musculus. The data set is described as follows: In vivo antitumor activity against […] tumor type was expressed as toxic deaths/total treated mice at 50 mg/kg dose given once daily for 10 days; 2/10. The format is ADME, organism-based. Also on record: dose 50 mg/kg. As to conditions: 240 h.
The nature of data set [8]: In vivo antitumor activity against lymphosarcoma tumor type after intraperitoneal administration of 50 mg/kg dose given twice daily for 8 days. It counts as functional. As to conditions: ip, 192 h. The gist of the method: as §1
Data set [9] deals with Mus musculus. The data set is described as follows: In vivo antitumor activity against lymphosarcoma tumor type was expressed as toxic deaths/total treated mice at 50 mg/kg dose given twice daily for 8 days; 0/10. It counts as ADME, organism-based. As to conditions: 192 h. Also on record: dose 50 mg/kg.
Data set [10] in a line: In vivo antitumor activity against lymphosarcoma tumor type after intraperitoneal administration of 200 mg/kg dose given twice daily for 8 days. It counts as functional. As to conditions: ip, 192 h. In short, it runs like this:
as §1

The nature of data set [11]: In vivo antitumor activity against […] tumor type after intraperitoneal administration of 100 mg/kg dose given once daily for 10 days. The format is functional. The conditions noted are these: ip, 240 h. In short, it runs like this:
(§2)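 C3H mammary adenocarcinoma fragments (1–2 mm³) were trocar-implanted sc axillary in syngeneic C3H mice. Treatment was ip once daily for 10 days, beginning 24 h post-implant. Tumor width and length were measured one day after the final dose, with V = L(W²)/2. Growth inhibition was calculated against untreated controls, and toxicity/total was noted.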

The test system of data set [12] is Mus musculus. The data set is described as follows: In vivo antitumor activity against […] tumor type was expressed as toxic deaths/total treated mice at 100 mg/kg dose given once daily for 10 days; 1/10. It counts as ADME, organism-based. Also noted: dose 100 mg/kg. As to conditions: 240 h.
Data set [13] is described as follows: In vivo antitumor activity against C3H mammary tumor type after intraperitoneal administration of 400 mg/kg dose given once daily for 10 days. As to conditions: ip, 240 h.
Data set [14] is described as follows: In vivo antitumor activity against […] tumor type after intraperitoneal administration of 200 mg/kg dose given once daily for 10 days. The format is functional. As to conditions: ip, 240 h. In short, it runs like this: as §2
The subject of data set [15] is Mus musculus. In words: In vivo antitumor activity against 6C3HED tumor type was expressed as toxic deaths/total treated mice at 400 mg/kg dose; 2/10. The format is ADME, organism-based. Also noted: dose 400 mg/kg.
Data set [16] is described as follows: In vivo antitumor activity against lymphosarcoma tumor type after intraperitoneal administration of 100 mg/kg dose given twice daily for 8 days. It counts as functional. The conditions noted are these: ip, 192 h. The gist of the method: as §1
The test system of data set [17] is Mus musculus. The data set is described as follows: In vivo antitumor activity against lymphosarcoma tumor type was expressed as toxic deaths/total treated mice at 100 mg/kg dose given twice daily for 8 days; 0/9. It counts as ADME, organism-based. Also on record: dose 100 mg/kg. As to conditions: 192 h.
Data set [18] deals with Mus musculus. The data set is described as follows: In vivo antitumor activity against […] tumor type was expressed as toxic deaths/total treated mice at 200 mg/kg dose given once daily for 10 days; 0/10. The format is ADME, organism-based. Also noted: dose 200 mg/kg. The conditions noted are these: 240 h.
Data set [19] is described as follows: In vivo antitumor activity against […] tumor type after intraperitoneal administration of 50 mg/kg dose given once daily for 10 days. It counts as functional. As to conditions: ip, 240 h. The gist of the method: as §2

Regarding `Nc1nc(N)c(CCCCc2csc(C(=O)N[C@@H](CCC(=O)O)C(=O)O)c2)c(O)n1`, the negative logarithm of the IC50 (pIC50) in [1] is 6.85.
Still for that read-out and setting: for `Nc1nc(N)c(CCCCc2ccc(C(=O)N[C@@H](CCC(=O)O)C(=O)O)s2)c(O)n1` the value was 7.23; for `Cc1nc(N)[nH]c(=O)c1CCCCc1ccc(C(=O)N[C@@H](CCC(=O)O)C(=O)O)cc1`, 5.63.
Take `Nc1nc(N)c(CCCNc2ccc(C(=O)N[C@@H](CCC(=O)O)C(=O)O)cc2)c(O)n1`: the Inhibition in data set [2] is given as 77%; in data set [3], 0%; in data set [4], 55%. In data set [1], this compound gave a negative logarithm of the IC50 (pIC50) of 6.70.
Take `Nc1nc(O)c(CCCCc2ccc(C(=O)N[C@@H](CCC(=O)O)C(=O)O)cc2)c(O)n1`: the pIC50 in data set [1] is 4.40.
The compound `Nc1nc(N)c(CCCCCCCCCC(=O)N[C@@H](CCC(=O)O)C(=O)O)c(O)n1` gave a pIC50 in data set [1] below 4.33.
Same read-out and setting: for `Nc1nc(N)c(CCCCc2ccc(C(=O)N[C@@H](CCC(=O)O)C(=O)O)cc2)c(N)n1` the value was 7.38.
Same read-out and setting: for `Nc1nc(N)c(CCCCc2ccc(C(=O)N[C@@H](CC(=O)O)C(=O)O)cc2)c(O)n1` the value was below 4.32; for `Nc1nc(N)c(CCCCc2ccc(C(=O)N[C@@H](Cc3ccccc3)C(=O)O)cc2)c(O)n1`, below 4.35.
For the compound `Nc1nc(N)c(CCCCc2ccc(C(=O)N[C@@H](CCC(=O)O)C(=O)O)cc2)c(=O)[nH]1` [DIDEAZAACYCLOTETRAHYDROFOLIC ACID], the Inhibition is given as 80% in data set [2], 0% in [3] and 0% in data set [4]. Besides, in data set [1], the pIC50 was 6.88. In addition, the inhibition in vivo at 400 mg/kg in data set [5] stood at 100%; in data set [13] it was 78%. Also, the Toxicity in [6] is given as 2; in data set [7], 2; in data set [9] it was 0; in [12] it was 1; in data set [15], 2; in data set [17] it was 0. Moreover, the Toxicity in [18] is 0. For the same compound, the values for the inhibition in vivo at 50 mg/kg in data set [8] and in data set [19] were 44% and 17%, respectively. Besides, the results for the inhibition in vivo at 200 mg/kg in [10] and in [14] were 92% and 36%, respectively. The inhibition in vivo at 100 mg/kg in [11] amounted to 37%; in [16], 66%.
`Nc1nc2c(c(=O)[nH]1)C[C@@H](CCc1ccc(C(=O)N[C@@H](CCC(=O)O)C(=O)O)cc1)CN2` [LOMETREXOL]: in data set [1], the negative logarithm of the IC50 (pIC50) is 7.80.
